From ChEMBL document CHEMBL4513216, “Probing the Open Global Health Chemical Diversity Library for Multistage-Active Starting Points for Next-Generation Antimalarials” (ACS Infect Dis, 2020)

Test: Toxicity liver stage against HepG2, at 10uM
Type: cell-based
Design: test concentration 10 uM, cell line HepG2-A16-CD81EGFP
Settings: human, HepG2-A16-CD81EGFP cells; read-out: INHIBITION
In short: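 Uninfected HepG2-A16-CD81EGFP cells, 3 × 10^3 per well, 1536-well, plated on prespotted compound at 10 μM final, parasite-free screening media added to match infected plates; puromycin 10 μM positive, DMSO 0.5% negative; run in parallel with 48 h PbLuc assay at 37 °C, 5% CO2; viability by CellTiter-Glo luminescence, normalized to controls.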

Row | SMILES | cytotoxicity at 10 µM
1 | NS(=O)(=O)c1cccnc1Nc1c(Cl)cccc1Cl | -11.8%
2 | COc1ccc(NC(=O)c2nc3ccccc3n(C)c2=O)cc1OC | -7.36%
3 | Cc1cc(Cl)ccc1-n1ncc(C(=O)NCC2COC(C)(C)O2)c1N (stereo not given) | -2.25%
4 | O=c1n(Cc2ccccc2F)nc2ncccn12 | -4.49%
5 | CC(=O)Nc1ccc(SCCCC(=O)NCC2CCCO2)nn1 (stereo not given) | -8.67%
6 | Cc1nc(NC(=O)c2c3c(nn2C2CCS(=O)(=O)C2)CCC3)sc1C (stereo not given) | -4.57%
7 | O=C(Nc1c(F)cccc1F)N1CC(c2nc(C3CC3)no2)C1 | -1.65%
8 | CN(C)S(=O)(=O)NCC(Cc1cccc(F)c1)N1CCNC1=O (stereo not given) | -3.55%
9 | CC(C)(C)OC(=O)N1CCN(C(=O)c2cnn3c2OCCC3)CC1 | -2%
10 | CCC(=O)N1CCN(c2cc(N(C)C)cnn2)CC1 | 2%
11 | COCCN1C(=O)C2(CCC(C(=O)Nc3cccc(C)c3)CC2)N=C1C (stereo not given) | 9.76%
12 | O=C(NC1CC1)c1nc2c(s1)CCCN2c1ccccc1 | -157%
13 | O=S(=O)(C1CC1)N1CCOC2(CCCN(c3ccccc3)C2)C1 (stereo not given) | -4.54%
14 | Cc1cnc(N2C[C@@H]3CCN(CC4CC4)C(=O)[C@H]3C2)nc1 | 3.47%
15 | O=S(=O)(C1CC1)N1CCC2(CCCN(c3ncc(F)cn3)C2)C1 (stereo not given) | 11.5%
16 | CC(=O)N1CCC2(CC1)c1ncc(-c3ccccc3)n1CCN2C(C)=O | 10.5%
17 | COc1ccc(N2CCCC3(C2)CN(c2ncccn2)CCO3)cc1 (stereo not given) | 15.3%
18 | Cc1noc([C@@]23CCO[C@@H]2CCN(C(=O)c2ccsc2)C3)n1 | 9.1%
19 | O=C(Nc1ccccc1)C1CN(C(=O)c2cccs2)CC12CCOCC2 (stereo not given) | -2.13%
20 | COCCNc1nc(NCCc2ccccc2)nc2nccnc12 | 9.97%
21 | CCCNS(=O)(=O)c1cnccc1N1CCN(C(C)C)CC1 | -1.32%
22 | CC(=O)c1c(C)nn(S(=O)(=O)c2ccc(C)cc2)c1C | -1.61%

Row | SMILES | cytotoxicity at 10 µM
23 | Cn1cccc1C(=O)N1CCc2ncc(Cn3cccn3)n2CC1 | -5.2%
24 | COC(=O)c1ccn(COc2ccccc2Cl)n1 | 8.99%
25 | CCN1CCN(C(=O)c2cc(-c3cccs3)cs2)CC1 | 2.93%
26 | Cc1nn(C)c(C)c1NC(=O)CCn1ncc2ccc(Cl)cc21 | 7.38%
27 | CC(C)NC(=O)c1n[nH]c(-n2cnnc2)n1 | 1.08%
28 | CN1CCN(C(=O)CCn2c(C(F)(F)F)cc3cccnc32)CC1 | -31.9%
29 | O=C(c1ccncc1F)N1CCOC(c2cccc(O)c2)C1 (stereo not given) | -4.97%
30 | O=C(Cc1cccs1)N1CCOC(c2cccc(O)c2)C1 (stereo not given) | 0.631%
31 | COCCS(=O)(=O)NC(C)c1cccc(-n2cccn2)c1 (stereo not given) | 3.36%
32 | CCC(NC(=O)c1ccc(OC)nn1)c1nc(C(F)(F)F)cs1 (stereo not given) | -3.41%
33 | COCC(O)CNc1cncc(Br)c1 (stereo not given) | -2.52%
34 | O=C(c1ccc[nH]1)N1CCN(C(c2ccccc2)C(F)(F)F)CC1 (stereo not given) | 8.3%
35 | COc1ccc(C(=O)NC2COc3ccccc3C2)cc1OCC(=O)O (stereo not given) | -2.18%
36 | CC(C(=O)N1CCCCC1)N1CCN(c2ncc(Cl)cn2)CC1 (stereo not given) | -4.79%
37 | CCc1nc(CC)n(CC(=O)N(C)Cc2ccc(F)cc2)n1 | 5.25%
38 | O=C(NCc1ccc(Br)cc1)C1(O)CCSCC1 | -3.59%
39 | O=C(c1ccc(SC(F)(F)F)cc1)N1CCOCC1c1ncon1 (stereo not given) | -0.449%
40 | CCOC(=O)C1CCN(C(=O)CN2CCCC2c2cc(C)no2)CC1 (stereo not given) | 8.32%
41 | CC(=O)CC(C)(C)NC(=O)CCN(C)Cc1ccc(Cl)s1 | 7.35%
42 | Cc1noc(CN2CCN(CCO)CC2)n1 | 2.17%
43 | O=C1CN(c2ccc(CNC(=O)c3cccnc3O)cc2F)CCN1 | 5.04%
44 | CC(C)c1nc2c(n1C)CCN(CCc1ccccn1)C2 | -2.01%

Row | SMILES | cytotoxicity at 10 µM
45 | CCc1nn(C)c(CC)c1CNC(=O)Nc1cccc([S+](C)[O-])c1 (stereo not given) | -1.01%
46 | CC(C)(C)CC(=O)NS(=O)(=O)c1ccc(F)cc1C(F)(F)F | -4.3%
47 | Cc1cnn(CCC(=O)Nc2ccc(F)cc2OCC2CC2)c1 | -4.11%
48 | CC(=O)NCCSCCOc1cccc(Br)c1 | 10.1%
49 | Cc1cccc(N(CCC(N)=O)CC(=O)NC2CCCC2)c1 | -20%
50 | O=C(Nc1ccccc1)c1ccc(NCc2ccncc2)nn1 | -3.17%
51 | Cc1ccc(NC(=O)CNc2ccn(CC(N)=O)n2)c(Cl)c1 | 4.44%
52 | Cc1cc(NC(=O)N(C)C2CCN(c3ccccc3F)C2=O)n(C)n1 (stereo not given) | -7.52%
53 | CSCCC(NC(N)=O)C(=O)NCc1c(C)nn(-c2ccccc2)c1C (stereo not given) | 8.15%
54 | O=C(NCC1CCCCO1)c1ccc(-c2ccco2)[nH]c1=O (stereo not given) | -3.06%
55 | CN(CC(F)(F)F)C(=O)CNC(=O)Cc1cccc(O)c1 | 5.37%
56 | Cc1cccn2c(=O)cc(CN3CCCCC3Cn3cncn3)nc12 (stereo not given) | 10.7%
57 | Cn1ncc2c1C(COCC1CC1)CN(S(=O)(=O)C1CC1)C2 (stereo not given) | -74.3%
58 | OC[C@@H]1CCCN1c1nccc(-c2c[nH]nc2-c2ccncc2)n1 | -4.28%
59 | CN(C)C1(CNc2nccc(C3CCCC3)n2)CCOCC1 | -1.3%
60 | COCCCN1CC2(CCN(C(=O)c3ccc(=O)n(C)c3)CC2)CC1=O | -9.69%
61 | Cc1cc(N(C)CCN(C)C2CCCC2)n2nc(C)cc2n1 | -6.09%
62 | Cn1cnnc1CN1CCC2(CCCN(C3CCCC3)C2=O)C1 (stereo not given) | -133%
63 | CN(Cc1cc(-c2ccccc2)no1)C(=O)CNS(C)(=O)=O | 0.0288%
64 | Cc1nn(C)c(C)c1CCC(=O)N1CCN(CCn2cncn2)CC1 | 2.33%
65 | Cc1cc(-c2cnn(C)c2)ccc1OCC(N)=O | 2.74%
66 | OC1(CNCCc2csc(-c3ccncc3)n2)CCCNC1 (stereo not given) | -13.2%

Row | SMILES | cytotoxicity at 10 µM
67 | Cc1nc2c(c(N3CCC(O)(CN4CCCC4)CC3)n1)CCNCC2 | -3.39%
68 | CCC(C)N(Cc1cnc(OC)nc1)Cc1ccsc1 (stereo not given) | 1.71%
69 | O=C(COc1ccccc1N1CCCC1)N1CCN[C@H]2CS(=O)(=O)C[C@H]21 | -0.687%
70 | CC(C)c1nc(CN(C)C(=O)C(O)c2ccc(Cl)cc2)cs1 (stereo not given) | -150%
71 | Cc1cccc(C)c1NC(=O)NCC1CCCN(C2CCOCC2)C1 (stereo not given) | -5.95%
72 | CCCc1nnc(N2CCN(c3ccccc3Cl)CC2)o1 | 0.426%
73 | CCOC(=O)N1CCC(NC(C)Cc2cc(C)n[nH]2)CC1 (stereo not given) | -2.65%
74 | Cc1cc(C)n(-c2ccc(NCCNS(=O)(=O)c3ccccc3)nn2)n1 | -0.771%
75 | COc1ccc(NC(=O)c2cc3c([nH]c2=O)CCCC3=O)c(OC)c1 | -0.0455%
76 | Cc1ncsc1CCC(=O)NC1CCN(c2ccc(Cl)nn2)CC1 | -2.5%
77 | CC(C)C(=O)NCC(=O)N(C)C1CCCN(C2Cc3ccccc3C2)C1 (stereo not given) | -7.79%
78 | CCOc1ccc(-c2ccnc(CC)n2)cc1C(=O)O | -11.1%
79 | CC(=O)N1CCN(Cc2coc(-c3cccc(F)c3)n2)CC1 | -3.78%
80 | Cc1cc(CN(C)C2CCCN(Cc3noc(C)n3)C2)no1 (stereo not given) | 1.46%
81 | c1ccc(Cc2nnc(CN3CCCC(Cn4cncn4)C3)o2)cc1 (stereo not given) | -4.51%
82 | Cc1cc(C)n(C2CCCN(C(=O)Cc3cn4ccsc4n3)C2)n1 (stereo not given) | -6.07%
83 | Cc1cnn(CC2CCCN2C(=O)c2ccc(OCC3CC3)nc2)c1 (stereo not given) | -9.86%
84 | Cc1cnc(C(=O)NC(CN2CCCC2=O)c2ccccc2)cn1 (stereo not given) | -8.8%
85 | O=C(Nc1ccncc1)C1=NN(c2ccccc2)C(=O)CN1 | 2.76%
86 | Cc1csc(N2CCN(C(=O)CCn3cccn3)CC2)n1 | -9.41%
87 | Cc1nn(C)c(N2CCOCC2)c1CN[C@@H]1c2ccccc2C[C@@H]1O | -12.2%
88 | CCc1n[nH]c(C2CN(C(=O)c3cc(C(N)=O)cs3)CCO2)n1 (stereo not given) | -17.5%

Row | SMILES | cytotoxicity at 10 µM
89 | CC(=O)NC1CCCN(C(=O)Nc2cccnc2-n2cccn2)C1 (stereo not given) | -15.3%
90 | CCn1ccnc1CN1CCCN(C(=O)COC2CCCCC2)CC1 | -11.7%
91 | CC(=O)Nc1nc(C(=O)NCc2ccc(OC(C)C)nc2)cs1 | -2.45%
92 | Cc1noc(CCCC(=O)NC(C)c2cccnc2)n1 (stereo not given) | -12.5%
93 | COc1cccc(CN2CCCC2c2c(C)nn(C)c2C)c1 (stereo not given) | -2.35%
94 | Cc1nnc(C2Cc3ccccc3CN2Cc2ncc(C(C)(C)C)o2)o1 (stereo not given) | 10%
95 | COc1ccccc1CC1CCCN(CC(=O)N2CCOCC2)C1 (stereo not given) | 7.87%
96 | CC1CCN(CCCNS(=O)(=O)c2cccc(F)c2)CC1 | -12.3%
97 | O=C(CC1CCC2(CC1)CCN(Cc1ccncc1)CC2)N1CCCC1 | 6.72%
98 | Cn1cccc1C(=O)N1CCCC2(CCN(CCN3CCCC3)C2=O)C1 (stereo not given) | -10.8%
99 | Cc1ccc(CN2Cc3nnn(C)c3C(COCC3CC3)C2)o1 (stereo not given) | -4.7%
100 | CC(=O)N1CCCC1c1nnn2cc(NCc3cccnc3)ccc12 (stereo not given) | 17.1%
101 | COc1ccc(CN2C[C@H]3CCC[C@@H](CN(C)C4CC4)[C@H]3C2)cn1 | 4.56%
102 | CS(=O)(=O)c1cccc(C(N)c2ccc(F)c(F)c2)c1 (stereo not given) | 6.62%
103 | O=C([C@H]1C[C@@H]2CCN(C3CCOCC3)C[C@@H]2O1)N1CCOCC1 | -2.56%
104 | Fc1cnc(N2CCCC3(CN(Cc4ccccc4)CCO3)C2)nc1 (stereo not given) | 12.4%
105 | O=C(NCc1ccco1)[C@H]1C[C@H]2OCC[C@H]2N(C(=O)c2ccncc2)C1 | -5.34%
106 | CCn1ncc2c1C(COCC1CC1)CN(c1ccncn1)C2 (stereo not given) | 2.74%
107 | CC(C)=CCN1C(=O)[C@@H]2CC[C@H]1CN(C(=O)CCc1nnc(Cl)[nH]1)C2 | 2.96%
108 | O=C(c1cc(C2CCCCC2)no1)N1C[C@H]2CC(O)C[C@H]2C1 (stereo not given in full) | -3.89%
109 | O=c1[nH]c2cn(-c3cccc(Cl)c3)c(=O)n2[nH]1 | 1.35%
110 | O=C(NCC1(COc2cnccn2)C[C@@H](O)[C@@H](O)C1)C1CCCC1 (stereo not given in full) | -1.81%
